Experimental data published in ChEMBL document CHEMBL3414524, “Synthesis, carbonic anhydrase inhibition and cytotoxic activity of novel chromone-based sulfonamide derivatives” (Eur J Med Chem, 2015).

Assays:
[1] = tested on: A549; experiment: Cytotoxicity against human A549 cells after 72 hrs by sulforhodamine B assay; format: functional, cell-based; conditions: A549, 72 h
Summary of the method: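 Cells in log phase were plated at 1000-2000 cells/well. After 24 h they were exposed to a range of concentrations for 72 h, then fixed with 10% TCA for 1 h at 4 °C. Staining used 0.4% SRB in 1% acetic acid for 10 min at room temperature, with the dye solubilized in Tris-HCl and OD read at 564 nm. IC50 came from a Boltzmann sigmoidal nonlinear fit, as the mean of three separate experiments.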

[2] = tested on: MCF7; experiment: Cytotoxicity against human MCF7 cells after 72 hrs by sulforhodamine B assay; format: functional, cell-based; conditions: MCF7, 72 h
Summary of the method: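 Cells in log phase were plated at 1000-2000 cells/well. After 24 h they were exposed to a range of concentrations for 72 h, then fixed with 10% TCA for 1 h at 4 °C. IC50 came from a Boltzmann sigmoidal nonlinear fit, as the mean of three separate experiments.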

[3] = target: Carbonic anhydrase 1 (Homo sapiens, UniProt P00915); experiment: Inhibition of human cytosolic form of carbonic anhydrase-1 assessed as CO2 hydration activity incubated for 15 mins prior to testing by stopped flow method
Chain of Carbonic anhydrase 1 (P00915 whole entry): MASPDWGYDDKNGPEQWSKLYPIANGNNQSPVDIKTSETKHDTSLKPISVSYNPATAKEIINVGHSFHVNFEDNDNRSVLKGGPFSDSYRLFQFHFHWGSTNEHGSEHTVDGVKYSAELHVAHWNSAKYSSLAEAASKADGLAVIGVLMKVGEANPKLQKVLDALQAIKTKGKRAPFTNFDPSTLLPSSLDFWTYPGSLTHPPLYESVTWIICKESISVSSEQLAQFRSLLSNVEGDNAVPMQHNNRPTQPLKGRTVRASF

[4] = target: Carbonic anhydrase 9 (Homo sapiens, UniProt Q16790); experiment: Inhibition of human membrane associated form of carbonic anhydrase-9 assessed as CO2 hydration activity incubated for 15 mins prior to testing by stopped flow method
[5] = target: Carbonic anhydrase 2 (Homo sapiens, UniProt P00918); experiment: Inhibition of human cytosolic form of carbonic anhydrase-2 assessed as CO2 hydration activity incubated for 15 mins prior to testing by stopped flow method
[6] = target: Carbonic anhydrase 12 (Homo sapiens, UniProt O43570); experiment: Inhibition of human membrane associated form of carbonic anhydrase-12 assessed as CO2 hydration activity incubated for 15 mins prior to testing by stopped flow method
Chain of Carbonic anhydrase 12 (O43570 whole entry): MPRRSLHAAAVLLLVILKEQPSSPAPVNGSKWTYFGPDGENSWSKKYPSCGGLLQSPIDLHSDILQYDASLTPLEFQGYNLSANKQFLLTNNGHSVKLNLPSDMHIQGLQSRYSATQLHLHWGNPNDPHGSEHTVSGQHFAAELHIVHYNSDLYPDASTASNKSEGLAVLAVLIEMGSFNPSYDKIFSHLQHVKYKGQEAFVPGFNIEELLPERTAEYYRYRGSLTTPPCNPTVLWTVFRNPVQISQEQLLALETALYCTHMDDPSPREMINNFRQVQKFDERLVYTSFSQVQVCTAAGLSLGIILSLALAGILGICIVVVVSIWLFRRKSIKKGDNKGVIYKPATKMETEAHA

[7] = tested on: MCF7; experiment: Induction of apoptosis in human MCF7 cells assessed as late apoptotic cells at 0.72 uM after 24 hrs by annexin V-FITC/propidium iodide staining-based flow cytometric analysis (reference value: 0.01%); format: functional
Summary of the method: (§1)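 Cells were seeded at 1 x 10^5 cells/ml and held 24 h at 37 °C in 5% CO2, then treated for a further 24 h. They were harvested with 0.25% trypsin, washed twice in Ca2+/Mg2+-free PBS and adjusted to 1 x 10^6 cells/ml. Staining with annexin V-FITC/PI ran 30 min in the dark at room temperature, in binding buffer, with flow cytometry within 1 h. Untreated cells served as control.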

[8] = tested on: MCF7; experiment: Induction of apoptosis in human MCF7 cells assessed as viable cells at 0.72 uM after 24 hrs by annexin V-FITC/propidium iodide staining-based flow cytometric analysis (reference value: 98.41%); format: functional; conditions: MCF7, 24 h, read-out: Activity; summary of the method: as §1
[9] = tested on: A549; experiment: Induction of apoptosis in human A549 cells assessed as viable cells at 0.5 uM after 24 hrs by annexin V-FITC/propidium iodide staining-based flow cytometric analysis (reference value: 96.06%); format: functional; conditions: A549, 24 h, read-out: Activity; summary of the method: as §1
[10] = tested on: A549; experiment: Induction of apoptosis in human A549 cells assessed as necrotic cells at 0.5 uM after 24 hrs by annexin V-FITC/propidium iodide staining-based flow cytometric analysis (reference value: 2.04%); format: functional; summary of the method: as §1
[11] = tested on: A549; experiment: Induction of apoptosis in human A549 cells assessed as late apoptotic cells at 0.5 uM after 24 hrs by annexin V-FITC/propidium iodide staining-based flow cytometric analysis relative to control; format: functional; summary of the method: as §1
[12] = tested on: A549; experiment: Induction of apoptosis in human A549 cells assessed as early apoptotic cells at 0.5 uM after 24 hrs by annexin V-FITC/propidium iodide staining-based flow cytometric analysis (reference value: 1.9%); format: functional; summary of the method: as §1
[13] = tested on: MCF7; experiment: Induction of apoptosis in human MCF7 cells assessed as early apoptotic cells at 0.72 uM after 24 hrs by annexin V-FITC/propidium iodide staining-based flow cytometric analysis relative to control; format: functional; summary of the method: as §1
[14] = tested on: MCF7; experiment: Induction of apoptosis in human MCF7 cells assessed as necrotic cells at 0.72 uM after 24 hrs by annexin V-FITC/propidium iodide staining-based flow cytometric analysis (reference value: 1.58%); format: functional; summary of the method: as §1

| Ki [3] [µM] | Ki [4] [µM] | SMILES | IC50 [1] [µM] | IC50 [2] [µM] | also measured |
| --- | --- | --- | --- | --- | --- |
| – | – | O=c1c(CNc2ccc(S(=O)(=O)Nc3ncccn3)cc2)coc2ccccc12 | 85.2 | > 100 | – |
| > 10 | 0.0238 | CCOC1Oc2ccccc2C(=O)/C1=C/Nc1ccc(S(=O)(=O)Nc2cc(C)on2)cc1 (centres undefined) | 57.2 | 25.8 | Ki [5]: > 10 µM |
| – | – | O=C1/C(=C/c2coc3ccccc3c2=O)N=C(c2ccccc2)N1c1ccc(S(=O)(=O)Nc2nccs2)cc1 | 88.4 | 88.5 | – |
| > 10 | 0.0199 | CCOC1Oc2ccccc2C(=O)/C1=C/Nc1ccc(S(=O)(=O)Nc2nccs2)cc1 (centres undefined) | > 100 | 48.6 | Ki [5]: > 10 µM |
| – | – | O=C1/C(=C/c2coc3ccccc3c2=O)N=C(c2ccc(Cl)cc2)N1c1ccc(S(=O)(=O)Nc2ccccn2)cc1 | > 100 | > 100 | – |
| – | – | O=C1/C(=C/c2coc3ccccc3c2=O)N=C(c2ccc(Cl)cc2)N1c1ccc(S(=O)(=O)Nc2ncccn2)cc1 | 59 | > 100 | – |
| – | – | O=C1/C(=C/c2coc3ccccc3c2=O)N=C(c2ccccc2)N1c1ccc(S(=O)(=O)Nc2ccccn2)cc1 | > 100 | > 100 | – |
| – | – | Cc1cc(NS(=O)(=O)c2ccc(N3C(=O)/C(=C/c4coc5ccccc5c4=O)N=C3c3ccc(Cl)cc3)cc2)no1 | > 100 | > 100 | – |
| 0.399 | 0.0143 | NS(=O)(=O)c1ccc(NC2=NC(=O)/C(=C\c3coc4ccccc4c3=O)S2)cc1 | 2.23 | 8.91 | – |
| – | – | O=C1/C(=C/c2coc3ccccc3c2=O)N=C(c2ccc(Cl)cc2)N1c1ccc(S(=O)(=O)Nc2nccs2)cc1 | > 100 | > 100 | – |
| – | – | O=C1/C(=C/c2coc3ccccc3c2=O)N=C(c2ccccc2)N1c1ccc(S(=O)(=O)Nc2ncccn2)cc1 | 40.5 | > 100 | – |
| – | – | Cc1cc(C)nc(NS(=O)(=O)c2ccc(N3C(=O)/C(=C/c4coc5ccccc5c4=O)N=C3c3ccc(Cl)cc3)cc2)n1 | 52.6 | 93.9 | – |
| > 10 | 0.0252 | Cc1cc(NS(=O)(=O)c2ccc(N3C(=O)/C(=C/c4coc5ccccc5c4=O)N=C3c3ccccc3)cc2)no1 | > 100 | 30 | – |
| – | – | O=c1c(CNc2ccc(S(=O)(=O)Nc3ccccn3)cc2)coc2ccccc12 | > 100 | > 100 | – |
| – | – | CCOC1Oc2ccccc2C(=O)/C1=C/Nc1ccc(S(=O)(=O)Nc2ncccn2)cc1 (centres undefined) | > 100 | 30.1 | – |
| > 10 | 0.0209 | CCOC1Oc2ccccc2C(=O)/C1=C/Nc1ccc(S(=O)(=O)Nc2ccccn2)cc1 (centres undefined) | 39.1 | 28.8 | Ki [6]: 0.062 µM; Ki [5]: > 10 µM |
| – | 0.0298 | NS(=O)(=O)c1ccc(NCc2coc3ccccc3c2=O)cc1 | 0.5 | 0.72 | Activity [7]: 0.72%; viability at 0.72 µM [8]: 5.16%; viability at 0.5 µM [9]: 23.5%; Activity [10]: 0.06%; Activity [11]: 1.64%; Activity [12]: 74.77%; Activity [13]: 94.12%; Activity [14]: 0% |
| – | – | Cc1cc(C)nc(NS(=O)(=O)c2ccc(NCc3coc4ccccc4c3=O)cc2)n1 | 55.8 | 93.6 | – |
| – | – | O=C1N=C(Nc2ccc(S(=O)(=O)Nc3nccs3)cc2)S/C1=C/c1coc2ccccc2c1=O | > 100 | > 100 | – |
| – | – | Cc1cc(NS(=O)(=O)c2ccc(NC3=NC(=O)/C(=C\c4coc5ccccc5c4=O)S3)cc2)no1 | > 100 | > 100 | – |
| – | – | COc1cccc2c1C(=O)c1c(O)c3c(c(O)c1C2=O)C[C@@](O)(C(=O)CO)C[C@@H]3O[C@H]1C[C@H](N)[C@H](O)[C@H](C)O1 [DOXORUBICIN] | 26.8 | – | – |
| > 10 | 0.0184 | NS(=O)(=O)c1ccc(N2C(=O)/C(=C/c3coc4ccccc4c3=O)N=C2c2ccc(Cl)cc2)cc1 | 13.8 | 24.3 | – |
| – | – | CCOC1Oc2ccccc2C(=O)/C1=C/Nc1ccc(S(N)(=O)=O)cc1 (centres undefined) | 33.4 | 22.2 | – |
| – | – | O=c1c(CNc2ccc(S(=O)(=O)Nc3nccs3)cc2)coc2ccccc12 | 25.6 | 58.6 | – |
| – | – | Cc1cc(C)nc(NS(=O)(=O)c2ccc(NC3=NC(=O)/C(=C\c4coc5ccccc5c4=O)S3)cc2)n1 | > 100 | > 100 | – |
| – | – | Cc1cc(C)nc(NS(=O)(=O)c2ccc(N3C(=O)/C(=C/c4coc5ccccc5c4=O)N=C3c3ccccc3)cc2)n1 | 63.2 | 99.7 | – |
| 8 | 0.023 | NS(=O)(=O)c1ccc(N2C(=O)/C(=C/c3coc4ccccc4c3=O)N=C2c2ccccc2)cc1 | 1.73 | 11.5 | – |
| > 10 | 0.0376 | CCOC1Oc2ccccc2C(=O)/C1=C/Nc1ccc(S(=O)(=O)Nc2nc(C)cc(C)n2)cc1 (centres undefined) | 36.4 | 45.6 | Ki [5]: > 10 µM |
| > 10 | 0.0247 | O=C1N=C(Nc2ccc(S(=O)(=O)Nc3ncccn3)cc2)S/C1=C/c1coc2ccccc2c1=O | > 100 | 82.6 | Ki [5]: > 10 µM |

| SMILES | Ki [3] [µM] | Ki [4] [µM] | IC50 [1] [µM] | IC50 [2] [µM] | also measured |
| --- | --- | --- | --- | --- | --- |
| O=C1N=C(Nc2ccc(S(=O)(=O)Nc3ccccn3)cc2)S/C1=C/c1coc2ccccc2c1=O | > 10 | 0.0256 | > 100 | 47.1 | – |
| Cc1cc(NS(=O)(=O)c2ccc(NCc3coc4ccccc4c3=O)cc2)no1 | > 10 | 0.0321 | 59.7 | 34.5 | Ki [5]: > 10 µM |
